Reference: the EternaBench riboswitch data

Tested on: MS2 coat protein
Assay: apparent Kd, MS2 coat protein; higher = weaker binding; RNA-MaP array; FMN 200 µM where present
How it was run: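 Green signal was scaled to red-channel RNA signal and control-cluster median Fmax, and the apparent Kd was taken as the median of filtered per-cluster binding-curve fits. The binding series used SNAP-549-labelled MS2 coat protein from 0.7 or 1.5 nM, doubling to 3 µM, on designs transcribed by stalled E. coli RNA polymerase on Illumina sequencing-chip clusters. Each series ran without and then with constant ligand in 100 mM Tris-HCl pH 7.5, 80 mM KCl, 4 mM MgCl2, BSA, DTT, yeast tRNA and Tween-20.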

[1] = designed as: OFF switch for flavin mononucleotide, no ligand
[2] = ligand present: flavin mononucleotide, designed as: OFF switch for flavin mononucleotide
[3] = designed as: ON switch for flavin mononucleotide, no ligand
[4] = ligand present: flavin mononucleotide, designed as: ON switch for flavin mononucleotide

UCACAGGUUUAAGGCGUUCCCAGACAUGAGGAUCACCCAUGUAGAAGGACCGUAAGAAAUUUUCGGUAGGAUAUACAUUCAGGG
apparent Kd [1]: 28 nM
apparent Kd [2]: 31.9 nM

CCGGAGUCAGGAUAUACGAACAUGUCGCCAGAUGUCAAGGUACAUGAGGAUCACCCAUGUAGAAGGGAGGAGAA
apparent Kd [1]: 96.1 nM
apparent Kd [2]: 56.8 nM

CAGGCGGAGUCAGGAUAUGCACGGUGGACCUAUGACAUGAGGAUCACCCAUGUUACUACGCCUCAGCAGAAGGGACAACCUCCU
apparent Kd [3]: 88.8 nM
apparent Kd [4]: 7.87 nM

GGUCUUCAAGUCAGGAUAUCGUCUAAUAGAUAUAACGAGAAGGGACAUGAGGAUCACCCAUGUCGUCUCAUCAG
apparent Kd [1]: 23.6 nM
apparent Kd [2]: 69.1 nM

AAGUGCAUAGGAUAUAUAUGGAUAUACAUUUAUGUAGAACUACAUGAGGAUCACCCAUGUAGAAGGAUGCAAUA
apparent Kd [1]: 21.5 nM
apparent Kd [2]: 36.8 nM

AGACAUACUCAAGGAUAUCGUCGUACAUGAGGAUCACCCAUGUCGCACUUCUAAAGAGAAGUUGGCGAGAAGGUGAGGUUCGUU
apparent Kd [3]: 18.8 nM
apparent Kd [4]: 7.76 nM

CGAUUAUUGAUCCAUUUUUACAACAUGAGGAUCACCCAUGUGCAGGAUAUCGUGAUUAUUAUCAACGAGAAGGGCAAAUUCACG
apparent Kd [1]: 49 nM
apparent Kd [2]: 137 nM

UCGGACGUCGUAGGAUAUGUAGGAUAUUCCUACAUGAGGAUCACCCAUGUUGACAUGGAAGAAGGACAGAAGGACGAUGUCCAU
apparent Kd [3]: 192 nM
apparent Kd [4]: 4.7 nM

CGAUACAUGAGGGUCUCCCAUGACAUGAGGAUCACCCAUGUGCAGGAUAUACGUGUGAUGGUAUAGUAGAAGGGCAGUCUAUGU
apparent Kd [1]: 70.6 nM
apparent Kd [2]: 99.9 nM

UUUUAACAUGAGGAUCACCCAUGUGAGGAUAUCGAAAUUUAUAUUUAUAUUAAUAUAACGAGAAGGCACAUUUU
apparent Kd [1]: 55.5 nM
apparent Kd [2]: 83.2 nM

CUUCGACAUGAGGAUCACCCAUGUCAGGAUAUUGUUUAUCUGGUGUUGUCCAGAUAUGCAAGAAGGGAUGUGUG
apparent Kd [1]: 38.4 nM
apparent Kd [2]: 38.1 nM

GUACUGAAGCCUUGCUUUAGUCGUACAUGAGGAUCACCCAUGUAGGAUAUGGUAGGCUUUGCUUACUAGAAGGAUAGAGUGAUC
apparent Kd [1]: 56.1 nM
apparent Kd [2]: 34 nM

GUGUACAUCGGAGGAUAUCAUGUAAAUACAUGAGGAUCACCCAUGUCGAUGGAGACAUCGGAGAUUGAGAAGGCCGAUGUACCG
apparent Kd [3]: 169 nM
apparent Kd [4]: 9.35 nM

CGUGCGUAUGUGAGGAUAUGCUGGUCCUUGGAUCGGCAGAAGGCACAUGAGGAUCACCCAUGUGGUGUCGUACC
apparent Kd [1]: 187 nM
apparent Kd [2]: 35.9 nM

AAGAGUGCAGGAUAUACUUGUUAGGACGGUUGGAUGAUUUGACAUGAGGAUCACCCAUGUAGAAGGGCAGAGAG
apparent Kd [1]: 155 nM
apparent Kd [2]: 129 nM

AACAAUCUAUCUGAGGAUAUCAUGAAAAAAACAUGAGGAUCACCCAUGUGCAGGAAAACUGCAUAUGAGAAGGCAGAUAGAUUGU
apparent Kd [3]: 603 nM
apparent Kd [4]: 26.2 nM

AAAAAACAUGAGGAUCACCCAUGUCAGGAUAUCUGUAUUCAAUCCUCGGAUUGAAUACAGAGAAGGGACAAAAA
apparent Kd [1]: 37.8 nM
apparent Kd [2]: 54.6 nM

GAGUGGUGGAAAGGAUAUGCAUUGUUAUUCACUGUAGAAGGUUCUAACAUGAGGAUCACCCAUGUAGGACUAUUCCUGUGUUUU
apparent Kd [3]: 13.3 nM
apparent Kd [4]: 12.6 nM

GUAGCUACAUGAGGAUCACCCAUGUAGGAUAUCGCUAUUGUAAUCAUGUUACAUGAUUACAAUAGCGAGAAGGACGUUAGCUAC
apparent Kd [1]: 6.5 nM
apparent Kd [2]: 7.16 nM

ACGUUUUAUGCAGGAUAUUGAAAUUUAUUACAACAAGAAGGGCAAUACAUGAGGAUCACCCAUGUCAGCAUGGUAUUAAAGUUC
apparent Kd [1]: 18 nM
apparent Kd [2]: 16.1 nM

GUAGCAUAGGCAGGAUAUUCAUAUAAUAAAUAAACAUGAGGAUCACCCAUGUGGCGAAAGCCUUGGGAGAAGGGCCAAUGCUAC
apparent Kd [3]: 933 nM
apparent Kd [4]: 60.9 nM

UGUCGGAGCAGAGGAUAUUACAUGAGGAUCACCCAUGUAUGAACCAAUAGCUGGUAACAGCAAUGUAAGAAGGCUGCUCCGACA
apparent Kd [1]: 14.1 nM
apparent Kd [2]: 176 nM

GCGUCAGAAUUAAUUGUGACAUACAGAAGGCAAAAGUUAGGAUUAGACAUGAGGAUCACCCAUGUUGAGGAUAUGUAGAGAAUC
apparent Kd [1]: 9.69 nM
apparent Kd [2]: 8.52 nM

UUAUAAAGUGUGAGGAUAUGCUGGUCCUUGGAUCAGCAGAAGGCACAUGAGGAUCACCCAUGUAAUAUAUUUUU
apparent Kd [1]: 89.8 nM
apparent Kd [2]: 309 nM

AGAUAUGAUGCAGGAUAUCUAUCUUGAAUGAGGAGAGAAGGGCAAGCAGAGAGAUAAGCCUUAUGACAUGAGGAUCACCCAUGU
apparent Kd [1]: 10.2 nM
apparent Kd [2]: 8.61 nM

CUUUCGUGAGGAUAUGAAACUUCGAUCGUGAGAUCGAGGCUACAGAAGGCACAUGAGGAUCACCCAUGUUCCUC
apparent Kd [1]: 34.6 nM
apparent Kd [2]: 420 nM

UUUACGGGAGGAUAUACAUGAGGAUCACCCAUGUAACGGUGUGUAAUAUAUAUUGCGUGUAGAAGGUUUGUGGG
apparent Kd [1]: 79.3 nM
apparent Kd [2]: 78.6 nM

GCAGCGUAUGUAGGAUAUCGGUCAGUUUCUGAUCGAGAAGGACAUGAGGAUCACCCAUGUAAAUUACCGACUCUGUCGGGCUGC
apparent Kd [1]: 6.64 nM
apparent Kd [2]: 8.6 nM

AUAUUACGAGGAUAUCGUUUUUUUCACAUGAGGAUCACCCAUGUUAUUUAUGUUUCGUUUCGAGAAGGCGUAAGUU
apparent Kd [1]: 25 nM
apparent Kd [2]: 22.1 nM

GGUGAAUGAACAUGAGGAUCACCCAUGUACAGGAAACUGAAUGAGGAUAUCCAUAGCAAAGCUAUGGAGAAGGUAUGGGUCACC
apparent Kd [3]: 40.5 nM
apparent Kd [4]: 44.9 nM

GAUGCUAUCGGAGGAUAUUCAUACCGGAAACGGACAUGAGGAUCACCCAUGUGGCGAAAGCCUUGGGAGAAGGCCGAUAGCAUC
apparent Kd [3]: 610 nM
apparent Kd [4]: 20.5 nM

GUCCGGCGUGUAGGAUAUGGAUCCGAUUAGGAUCCAGAAGGACAUGAGGAUCACCCAUGUACAUGUAAACAGUCAUCACCGGAC
apparent Kd [1]: 6.4 nM
apparent Kd [2]: 7.41 nM

AAAAUGCAAGGAUAUACAUGAGGAUCACCCAUGUAGAAGGAAGCGAGGGUUUCCUGCUGUAGAAGGUGCUACAG
apparent Kd [1]: 23 nM
apparent Kd [2]: 20.5 nM

UUUUUGUCAGGAUAUCGUUAAUUUAAUUGUUUGUAUUAGUUCGAGAAGGGACAUGAGGAUCACCCAUGUUUUUU
apparent Kd [1]: 23.9 nM
apparent Kd [2]: 39.6 nM

GACAACAGAGGAUAUGCAUUGAGAUAGUUAUGAAGGUUGUUACAUGAGGAUCACCCAUGUAGAAGGCUGUCGUU
apparent Kd [1]: 18.3 nM
apparent Kd [2]: 24.3 nM

CUUUUGUGAGGAUAUCAGUAGUAAAAAAAUAAAAUUACUACUUAGAAGGCACAUGAGGAUCACCCAUGUUCCUC
apparent Kd [1]: 23.4 nM
apparent Kd [2]: 53 nM

CCUCCACAUGAGGAUCACCCAUGUCAGGAUAUCGUGUGUUUUUUUUCGGCCGCGCGUGCGAGAAGGGACGUCUU
apparent Kd [1]: 19.5 nM
apparent Kd [2]: 19.8 nM

AAAUUUAACGAAGGAUAUGGAUACAUGAGGAUCACCCAUGUUUAUUUUGUGAUCUUGUAUAAGUACCAGAAGGUCGUAUACAUA
apparent Kd [1]: 165 nM
apparent Kd [2]: 459 nM

AAAUAGGCAGGAUAUACAUGAGGAUCACCCAUGUGCCUAUGAAAGGUAAUUUUGAAAGGUAGAAGGGCCUAAAA
apparent Kd [1]: 10.5 nM
apparent Kd [2]: 12.1 nM

AAGAAAGAAACAUAGGAUAUCAAGGAUAUAACAUGAGGAUCACCCAUGUAAAUACGAAAGUAUAAUGAGAAGGAUGGAUGAUCUAC
apparent Kd [3]: 238 nM
apparent Kd [4]: 437 nM

AGUUAAUAUCGAGGAUAUCCUCAUAAACAUGAGGAUCACCCAUGUAGAAUGGGAGAAGGCGAUAUUAACAGCAUGUUACAUGCA
apparent Kd [3]: 210 nM
apparent Kd [4]: 114 nM

UUGUUGUAUGUAGGAUAUGCAUAUUAUUAUUAUGCAGAAGGACAUGAGGAUCACCCAUGUAUGUUAUUAUUAUAUGUUAUAUGU
apparent Kd [1]: 33.6 nM
apparent Kd [2]: 42.6 nM

UUUACAUGAGGAUCACCCAUGUUAAAAUAAUUAAUUAUAAGUGAGGAUAUAUAAUUUAUAAAAUUGUAGAAGGCACUGGGUAUU
apparent Kd [3]: 17.4 nM
apparent Kd [4]: 21.1 nM

AUCAGCUCGUCAGGAUAUACGUCACUGCGUCAGCAGUGUGGUAAGAUCACAUGAGGAUCACCCAUGUAGAAGGGACGUGCUGAU
apparent Kd [1]: 13.3 nM
apparent Kd [2]: 314 nM

GCAGGACAUGAGGAUCACCCAUGUUCAAAAUAUUGAGGAUAUGGAUACGGUAUAUCCGAACCAGAAGGCAACCUGC
apparent Kd [3]: 20.5 nM
apparent Kd [4]: 17.1 nM

ACGGCUGUCAGAGGAUAUGGUUACAUGAGGAUCACCCAUGUCAAGGGUCUAAUUAAGUAUAACUACUAGAAGGCUGAUGGCCGA
apparent Kd [1]: 282 nM
apparent Kd [2]: 129 nM

GUGUACAGAGGAUAUACAUGAGCUAGGAAACUAGCAACCUCACAUGAGGAUCACCCAUGUAGAAGGCUGUACAC
apparent Kd [1]: 32.7 nM
apparent Kd [2]: 25.8 nM

GUGCCUUGGGAGAAGGUUAUGUGCAAAGCAUUUAAAGGAUAUUCAUACCGGAAACGGACAUGAGGAUCACCCAUGUGGCACAAA
apparent Kd [3]: 621 nM
apparent Kd [4]: 150 nM
